This note sets out measurements from ChEMBL document CHEMBL5370658, “Development of First-in-Class Dual Sirt2/HDAC6 Inhibitors as Molecular Tools for Dual Inhibition of Tubulin Deacetylation” (J Med Chem, 2023).

Activity calls are given as the source filed them. No cut-off for these calls is given here.

Test [1] has as its target NAD-dependent protein deacylase sirtuin-6 (Homo sapiens) (UniProt Q8N6T7). As to the kind of experiment: Inhibition of Sirt6 (unknown origin) using Ac-EALPKK(Myr)Y(NO2)GG-NH2 as substrate at 20 to 500 uM preincubated for 5 mins followed by enzyme addition and measured after 1 hr by RP-HPLC analysis. The following applies: dose 20-500 µM, time 65.0 min. The method in brief:
(§1)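 Discontinuous HPLC assay, 120 µL in 20 mM Tris pH 7.8, 150 mM NaCl, 5 mM MgCl2, 0.2 mg/mL BSA, 5% DMSO. Inhibitor preincubated at 37 °C with NAD+ (1 mM) and substrate (Sirt5 5 µM; Sirt6 20 µM). Started with enzyme (Sirt5 100 nM; Sirt6 500 nM). Quenched with TFA/ACN. Sirt5 read by A220, Sirt6 by A360 (nitrotyrosine). Performed once in duplicates; IC50 by nonlinear regression.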

Another test deals with HGC-27. As to the kind of experiment: Cytotoxicity against human HGC-27 cells assessed as reduction in cell viability incubated for 72 hrs by MTS assay. The format is functional, cell-based. The gist of the method: (§2)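 Cell viability EC50 from at least two independent experiments, each run in triplicate. Results are compared by t-test.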
For orientation: Tetrazolium assays rely on reduction of a dye to a coloured formazan, in cell work by metabolically active cells.

The target in test [2] is Histone deacetylase 4 (Homo sapiens) (UniProt P56524). As to the kind of experiment: Inhibition of HDAC4 (unknown origin) using Abz-SRGGK(STFA)FRR-NH2 as substrate at 6 to 20000 nM preincubated for 5 mins followed by substrate addition and measured every 30 secs for 30 mins by continuous fluorescence based assay. The following applies: dose 6-20000 nM, time 35.0 min. The method in brief: (§3)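 Continuous fluorescence assay in 20 mM HEPES pH 7.4, 140 mM NaCl, 10 mM KCl, 1 mM TCEP, 0.2 mg/mL BSA, 3% DMSO final. Enzyme (HDAC4 5 nM, HDAC5 10 nM, HDAC7 5 nM, HDAC9 20 nM) preincubated with inhibitor at room temperature. HDAC10 (5 nM) instead in 20 mM HEPES pH 7.4, 0.5 mg/mL BSA. Initial slope used as activity.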
Sequence of Histone deacetylase 4 (Homo sapiens) (P56524 whole entry): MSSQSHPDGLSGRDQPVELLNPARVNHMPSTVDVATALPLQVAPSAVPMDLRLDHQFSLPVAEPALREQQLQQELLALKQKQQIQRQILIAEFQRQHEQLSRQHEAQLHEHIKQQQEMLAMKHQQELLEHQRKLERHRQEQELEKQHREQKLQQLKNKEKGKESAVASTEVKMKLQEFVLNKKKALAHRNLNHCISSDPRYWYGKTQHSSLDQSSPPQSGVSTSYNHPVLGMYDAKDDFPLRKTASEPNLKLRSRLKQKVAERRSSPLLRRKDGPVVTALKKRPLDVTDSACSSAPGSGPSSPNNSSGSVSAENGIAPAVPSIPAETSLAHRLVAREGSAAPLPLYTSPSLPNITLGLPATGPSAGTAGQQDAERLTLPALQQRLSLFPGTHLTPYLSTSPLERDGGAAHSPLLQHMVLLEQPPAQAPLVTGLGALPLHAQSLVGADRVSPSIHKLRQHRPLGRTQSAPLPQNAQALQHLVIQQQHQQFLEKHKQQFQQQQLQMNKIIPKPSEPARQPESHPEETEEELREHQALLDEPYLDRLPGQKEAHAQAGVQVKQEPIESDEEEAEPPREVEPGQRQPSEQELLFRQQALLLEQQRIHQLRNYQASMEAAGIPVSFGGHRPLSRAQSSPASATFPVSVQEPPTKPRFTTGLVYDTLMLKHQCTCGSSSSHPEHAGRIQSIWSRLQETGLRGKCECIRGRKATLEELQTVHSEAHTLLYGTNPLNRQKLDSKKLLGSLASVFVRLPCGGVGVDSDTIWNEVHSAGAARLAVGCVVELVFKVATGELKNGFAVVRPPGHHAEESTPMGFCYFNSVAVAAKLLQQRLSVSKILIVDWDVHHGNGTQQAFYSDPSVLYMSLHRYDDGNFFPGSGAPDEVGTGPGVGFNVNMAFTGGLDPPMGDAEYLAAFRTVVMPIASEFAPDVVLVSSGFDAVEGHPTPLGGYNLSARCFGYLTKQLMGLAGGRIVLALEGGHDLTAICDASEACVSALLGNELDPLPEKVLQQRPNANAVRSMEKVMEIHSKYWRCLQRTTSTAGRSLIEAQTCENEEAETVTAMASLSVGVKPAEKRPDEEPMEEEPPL

The target of test [3] is NAD-dependent protein deacylase sirtuin-5, mitochondrial (Homo sapiens) (UniProt Q9NXA8). Nature of the test: Inhibition of Sirt5 (unknown origin) using Bz-GVLK(Succ)EYGV-NH2 as substrate at 20 to 500 uM preincubated for 5 mins followed by enzyme addition and measured after 5 mins by RP-HPLC analysis. The following applies: dose 20-500 µM, time 10.0 min. The gist of the method:
as §1

In test [4] the target is T1, Polyamine deacetylase HDAC10 (Homo sapiens) (UniProt Q969S8).
T1 sequence (whole entry): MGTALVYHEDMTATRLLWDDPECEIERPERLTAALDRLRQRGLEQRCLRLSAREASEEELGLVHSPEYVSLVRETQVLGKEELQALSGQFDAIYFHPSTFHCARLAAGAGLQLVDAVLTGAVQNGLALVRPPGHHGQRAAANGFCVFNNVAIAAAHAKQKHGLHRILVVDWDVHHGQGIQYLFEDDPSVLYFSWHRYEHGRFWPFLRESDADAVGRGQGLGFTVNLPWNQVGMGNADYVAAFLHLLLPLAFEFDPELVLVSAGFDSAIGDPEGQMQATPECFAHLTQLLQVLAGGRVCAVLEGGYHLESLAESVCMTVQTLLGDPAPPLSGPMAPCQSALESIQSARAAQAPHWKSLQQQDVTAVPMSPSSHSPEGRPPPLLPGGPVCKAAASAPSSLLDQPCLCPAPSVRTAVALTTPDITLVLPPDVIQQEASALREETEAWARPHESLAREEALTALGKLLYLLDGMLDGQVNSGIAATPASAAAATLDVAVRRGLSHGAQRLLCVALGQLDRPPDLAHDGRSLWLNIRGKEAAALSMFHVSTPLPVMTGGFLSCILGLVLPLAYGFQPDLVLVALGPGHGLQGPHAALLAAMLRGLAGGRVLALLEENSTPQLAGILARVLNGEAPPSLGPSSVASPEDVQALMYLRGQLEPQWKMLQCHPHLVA
Nature of the test: Inhibition of HDAC10 (unknown origin) using Abz-SRGGK(STFA)FRR-NH2 as substrate at 6 to 20000 nM preincubated for 5 mins followed by substrate addition and measured every 30 secs for 30 mins by continuous fluorescence based assay. The following applies: dose 6-20000 nM, time 35.0 min. The method in brief: as §3

For test [5], the target named is Histone deacetylase 1/2/3 (Homo sapiens) (UniProt Q13547+O15379+Q92769). As to the kind of experiment: Inhibition of HDAC1/2/3 in human MCF7 cells assessed as increase in histone H3 acetylation at 10 to 20 uM incubated for 24 hrs by Western blot analysis. Type of test: cell-based. The note with it: dose 10-20 µM. On the technique in general: In western blotting, separated proteins are transferred to a membrane and probed.

For test [6], the target named is Histone deacetylase 5 (Homo sapiens) (UniProt Q9UQL6). As to the kind of experiment: Inhibition of HDAC5 (unknown origin) using Abz-SRGGK(STFA)FRR-NH2 as substrate at 6 to 20000 nM preincubated for 5 mins followed by substrate addition and measured every 30 secs for 30 mins by continuous fluorescence based assay. The following applies: dose 6-20000 nM, time 35.0 min. The gist of the method: as §3
Sequence of Histone deacetylase 5 (Homo sapiens) (Q9UQL6 whole entry): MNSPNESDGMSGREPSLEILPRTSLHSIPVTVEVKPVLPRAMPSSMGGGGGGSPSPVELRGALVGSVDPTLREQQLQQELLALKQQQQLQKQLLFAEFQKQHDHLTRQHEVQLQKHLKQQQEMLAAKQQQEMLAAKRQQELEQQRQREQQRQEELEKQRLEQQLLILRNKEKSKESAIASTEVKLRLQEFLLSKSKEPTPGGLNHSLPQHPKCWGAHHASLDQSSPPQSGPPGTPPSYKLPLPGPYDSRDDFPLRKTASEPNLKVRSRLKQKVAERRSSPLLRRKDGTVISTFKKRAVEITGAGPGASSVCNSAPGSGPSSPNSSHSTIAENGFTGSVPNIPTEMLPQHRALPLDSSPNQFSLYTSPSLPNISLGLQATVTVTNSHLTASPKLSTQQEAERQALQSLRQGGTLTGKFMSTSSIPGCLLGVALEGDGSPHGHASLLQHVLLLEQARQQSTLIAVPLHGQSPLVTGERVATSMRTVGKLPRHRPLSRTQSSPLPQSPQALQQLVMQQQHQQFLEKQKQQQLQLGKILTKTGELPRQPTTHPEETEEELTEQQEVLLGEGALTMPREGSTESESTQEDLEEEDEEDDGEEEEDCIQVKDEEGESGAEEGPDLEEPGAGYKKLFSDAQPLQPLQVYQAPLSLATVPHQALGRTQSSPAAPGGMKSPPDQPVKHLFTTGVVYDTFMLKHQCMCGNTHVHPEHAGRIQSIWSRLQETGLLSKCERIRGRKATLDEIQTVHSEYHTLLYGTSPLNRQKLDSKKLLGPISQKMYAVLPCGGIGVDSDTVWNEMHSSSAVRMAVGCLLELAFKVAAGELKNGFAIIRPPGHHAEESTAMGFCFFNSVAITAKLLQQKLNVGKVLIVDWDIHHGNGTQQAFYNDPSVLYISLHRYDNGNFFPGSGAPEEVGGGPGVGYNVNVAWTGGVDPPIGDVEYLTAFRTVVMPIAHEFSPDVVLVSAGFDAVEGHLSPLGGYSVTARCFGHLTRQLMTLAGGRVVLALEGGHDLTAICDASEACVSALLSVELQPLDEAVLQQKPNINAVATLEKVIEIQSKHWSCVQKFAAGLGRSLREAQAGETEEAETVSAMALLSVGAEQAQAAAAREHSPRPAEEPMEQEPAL

For test [7], the system named is PC-3M-luc. Nature of the test: Cytotoxicity against human PC-3M-luc cells assessed as reduction in cell viability incubated for 72 hrs by MTS assay. Type of test: functional, cell-based. The method in brief: as §2
The next test has as its system W1 Ovarian cancer cell. Nature of the test: Cytotoxicity against human W1 Ovarian cancer cells assessed as reduction in cell viability incubated for 72 hrs by MTT assay. The format is functional, cell-based. The gist of the method: as §2
Test [8] has as its system PC-3M-luc. The following applies: Homo sapiens, dose 20.0 µM, time 5.0 hrs.

Sequence of NAD-dependent protein deacylase sirtuin-5, mitochondrial (Homo sapiens) (Q9NXA8 37-310 limits assumed): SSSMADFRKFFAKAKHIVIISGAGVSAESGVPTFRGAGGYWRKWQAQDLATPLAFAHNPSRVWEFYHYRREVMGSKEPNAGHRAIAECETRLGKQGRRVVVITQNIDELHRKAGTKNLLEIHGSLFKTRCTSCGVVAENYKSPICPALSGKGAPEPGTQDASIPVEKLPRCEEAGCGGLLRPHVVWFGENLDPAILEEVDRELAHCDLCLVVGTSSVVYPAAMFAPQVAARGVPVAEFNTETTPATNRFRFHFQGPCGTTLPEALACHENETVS
Sequence of NAD-dependent protein deacylase sirtuin-6 (Homo sapiens) (Q8N6T7 whole entry): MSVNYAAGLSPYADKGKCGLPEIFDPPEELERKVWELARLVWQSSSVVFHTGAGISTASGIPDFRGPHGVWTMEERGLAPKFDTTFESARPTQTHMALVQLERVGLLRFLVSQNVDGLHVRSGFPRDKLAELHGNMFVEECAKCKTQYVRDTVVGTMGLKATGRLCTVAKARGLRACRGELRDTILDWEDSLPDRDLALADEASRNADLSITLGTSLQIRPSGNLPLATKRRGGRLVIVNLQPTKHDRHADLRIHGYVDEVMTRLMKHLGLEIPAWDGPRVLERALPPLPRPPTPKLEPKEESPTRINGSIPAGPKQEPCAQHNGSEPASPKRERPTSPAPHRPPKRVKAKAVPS

Consider `CCCCN(Cc1ccc(C(=O)NO)cc1)C(=O)CCCCn1cc(COc2cccc(Cc3cnc(NC(=O)CSc4nc(C)cc(C)n4)s3)c2)nn1`, for which the inhibition entry in test [1], in test [2], in test [3], in [4], in test [5] and in [6] was “inactive” throughout. Moreover, the outcome in the test on HGC-27, in the test with PC-3M-luc [7] and in the test with W1 Ovarian cancer cell was Active. In the test on PC-3M-luc [8], the inhibition result was “Active”.
